Series [1] in a line: Antiaggregatory activity in human platelet rich plasma assessed as inhibition of collagen-induced platelet aggregation at 300 uM preincubated 10 mins before collagen challenge. The format is functional. The procedure, abridged:
(§1)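 Platelet-rich plasma from citrated blood spun at 210g for 20 min. Compound in 0.5% DMSO vehicle preincubated 10 min, then submaximal collagen (0.8–1.5 μg/mL). Light-transmission aggregometry with stirring at 1000 rpm, 37 °C, recorded for 10 min. Read-out is % inhibition versus vehicle control; IC50 by nonlinear regression, else % inhibition at 300 μM top concentration. At least five experiments.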

The test system of a further series is Platelet. Briefly: Antiaggregatory activity in human platelet rich plasma assessed as inhibition of collagen-induced platelet aggregation preincubated 10 mins before collagen challenge. The format is functional. A digest of the protocol: as §1
Series [2] deals with Aorta. Briefly: Vasodilatory activity in Wistar rat endothelium-denuded thoracic aortic ring assessed as inhibition of phenylephrine-induced contraction at 30 uM preincubated for 30 mins before phenylephrine addition in presence of 1 uM 1H-[1,2,4]oxadiazolo[4,3-a]quinoxalin-1-one. More on the design: scale not given: the % may be the effect or the level left. Format: functional.

For series [3], the system named is Aorta. Briefly: Vasodilatory activity in Wistar rat endothelium-denuded thoracic aortic ring assessed as inhibition of phenylephrine-induced contraction […]. Format: functional, tissue-based. The procedure, abridged: (§2)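 Endothelium-denuded rat aorta strips are precontracted with phenylephrine. At the plateau, cumulative concentrations of test agent in DMSO are added. Relaxation is recorded isometrically and reported as EC50 ± SEM (μM). In a separate series, 1 μM ODQ is added 5 min before contraction, giving at least 30 min of preincubation before the vasodilator. At least five experiments.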

Series [4] is described as follows: Chemical stability in acidic medium at pH 1 assessed as unchanged drug level at 0.5 mM after 3 hrs by RP-HPLC analysis. The format is physicochemical. Conditions: read-out: Stability. The procedure, abridged:
(§3)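 A 0.5 mM acetonitrile solution (2 mL) is diluted to 10 mL with HCl (pH 1.0) or 50 mM phosphate buffer (pH 7.4) and held at 37 ± 0.5 °C. Aliquots are taken over time for RP-HPLC (C18 column, acetonitrile/water gradient with 0.1% TFA). Performed in triplicate.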

A short description of series [5]: Chemical stability in phosphate buffer at pH 7.4 assessed as unchanged drug level at 0.5 mM after 3 hrs by RP-HPLC analysis. The format is physicochemical. Particulars: read-out: Stability. A digest of the protocol: as §3
In a further series the test system is Serum. Briefly: Metabolic stability in human serum assessed as maximal amount of aspirin released at 250 uM by RP-HPLC analysis. Format: ADME, cell-free.
The nature of series [6]: Metabolic stability in human serum assessed as half life at 250 uM by RP-HPLC analysis. The format is ADME, cell-free.
In series [7] the test system is Aorta. Description: Vasodilatory activity in Wistar rat endothelium-denuded thoracic aortic ring assessed as inhibition of phenylephrine-induced contraction preincubated for […] in presence of 1 uM 1H-[1,2,4]oxadiazolo[4,3-a]quinoxalin-1-one. Format: functional, tissue-based. The procedure, abridged: as §2

For the compound `CC(=O)Oc1ccccc1C(=O)OC(C)OC(=O)c1ccc(SCCCO[N+](=O)[O-])cc1` (centres undefined), the inhibition at 300 µM in [1] amounted to 27%. For the same compound, the Activity entry in the series with Platelet was “Dose-dependent effect”; with Aorta [2], below 50%; in the series on Aorta [3] it was “Dose-dependent effect”; with Serum, 29.4%. Moreover, in the series on Aorta [3], the EC50 worked out at 140 nM. Also, the values for the remaining at 3 h, 500 µM in [4] and in [5] were 98% and 99%, respectively. For the same compound, the half-life at 250 µM in series [6] was determined as 4.4 min.
Turning to `O=C(O)c1ccc(OCC(CO[N+](=O)[O-])O[N+](=O)[O-])cc1` (centres undefined), in the series on Aorta [3], the Activity entry was “Dose-dependent effect”. The EC50 with Aorta [3] came to 280 nM; with Aorta [7], 67000 nM.
In the case of `CC(=O)Oc1ccccc1C(=O)OCOC(=O)CCCCCCO[N+](=O)[O-]`, in series [1], the inhibition at 300 µM stood at 29%. The Activity entry was “Dose-dependent effect” with Platelet, below 50% in the series on Aorta [2], “Dose-dependent effect” with Aorta [3] and 17.6% in the series with Serum. The EC50 in the series on Aorta [3] was determined as 1600 nM. Also, the remaining at 3 h, 500 µM in series [4] was determined as 99%; in series [5], 100%. In addition, the half-life at 250 µM in series [6] is below 1 min.
With `O=C(O)c1ccc(SCCCO[N+](=O)[O-])cc1`, the Activity result with Aorta [3] is “Dose-dependent effect”. Also, the results for the EC50 in the series with Aorta [3] and in the series with Aorta [7] were 270 nM and 53000 nM, respectively.
Regarding `CC(=O)Oc1ccccc1C(=O)OCOC(=O)CCCC(CO[N+](=O)[O-])O[N+](=O)[O-]` (centres undefined), the inhibition at 300 µM in [1] was found to be 8.6%. The Activity result with Platelet is “Dose-dependent effect”; with Aorta [2], below 50%; in the series on Aorta [3], “Dose-dependent effect”; in the series with Serum, 10.6%. Moreover, the EC50 in the series with Aorta [3] came out at 390 nM. Besides, the remaining at 3 h, 500 µM in series [4] and in [5] was 99% throughout. Also, the half-life at 250 µM in series [6] was below 1 min.
As for `O=C(O)c1ccc(OCCCO[N+](=O)[O-])cc1`, in the series with Aorta [3], the Activity result is “Dose-dependent effect” and the EC50 was 620 nM. The EC50 with Aorta [7] stood at 66000 nM.
Consider `O=C(O)c1ccc(SCC(CO[N+](=O)[O-])O[N+](=O)[O-])cc1` (centres undefined), for which, in the series on Aorta [3], the Activity entry was “Dose-dependent effect”. Moreover, the figures for the EC50 in the series with Aorta [3] and with Aorta [7] were 270 nM and 56000 nM, respectively.

In general, inhibition refers to the relative decrease from the control value, in per cent. For orientation: EC50 means the concentration needed to bring the measured effect to its halfway point. What is called half-life is how long it takes for the measured level to halve.

The record behind these values is ChEMBL document CHEMBL1151960, “(Nitrooxyacyloxy)methyl esters of aspirin as novel nitric oxide releasing aspirins” (J Med Chem, 2009).
